Experimental data reported in ChEMBL document CHEMBL1131524, “Azapeptides as inhibitors and active site titrants for cysteine proteinases” (J Med Chem, 1998).

What was measured:
Papain (Carica papaya) [1] = target: T1, Papain (Carica papaya) (UniProt P00784); assay: The apparent second-order rate constant for inactivation of papain enzyme. Apparent rate constant was determined from repeats of Kobs vs [I] using at least 5 values of [I].
T1 sequence (whole entry): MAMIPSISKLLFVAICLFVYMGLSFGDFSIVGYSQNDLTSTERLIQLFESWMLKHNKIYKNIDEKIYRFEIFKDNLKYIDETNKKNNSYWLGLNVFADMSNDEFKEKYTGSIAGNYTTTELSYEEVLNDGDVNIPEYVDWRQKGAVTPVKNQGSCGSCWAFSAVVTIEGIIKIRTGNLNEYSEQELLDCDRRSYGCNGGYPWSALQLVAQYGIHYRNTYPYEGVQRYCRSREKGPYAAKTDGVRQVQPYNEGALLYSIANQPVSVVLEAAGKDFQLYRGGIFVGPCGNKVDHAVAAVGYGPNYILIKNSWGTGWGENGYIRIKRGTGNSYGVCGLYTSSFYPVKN
In short: (§1)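 Papain purified from mercuripapain on Hg-Sepharose, then activated with L-cysteine for 15 min at room temperature in 50 mM K2HPO4, 1 mM EDTA, pH 6.3. Assays used 50 μM Cbz-Gly-ONp in buffer with 20% CH3CN, followed at 340 nm and corrected for spontaneous hydrolysis. Analysis was by Kitz–Wilson, with kobsd taken from slopes of semilog activity-versus-time plots.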

Cathepsin B (Bos taurus) [2] = target: Cathepsin B (Bos taurus) (UniProt P07688); assay: The apparent second-order rate constant for inactivation of bovine cathepsin B enzyme. Apparent rate constant was determined from repeats of Kobs vs [I] using at least 5 values of [I], where I=0.2 mM
In short: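 Bovine spleen cathepsin B, activated with 10 mM dithiothreitol, in 25 mM sodium acetate pH 5.3 with 1 mM EDTA and 20% CH3CN (v/v). Substrate 80 μM Cbz-Lys-ONp; hydrolysis followed at 326 nm (Δε 9060 M⁻¹ cm⁻¹). Enzyme concentration set by E-64 titration. Kitz–Wilson analysis: k_obsd from slopes of semilog plots of activity vs time.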

Cathepsin B (Bos taurus) [3] = target: Cathepsin B (Bos taurus) (UniProt P07688); assay: Specificity constant is determined from the ratio of the inactivation rate constants (Kcat/Km)of the cathepsin B.
Papain (Carica papaya) [4] = target: T1, Papain (Carica papaya); assay: Specificity constant is determined from the ratio of the inactivation rate constants (Kcat/Km)of the papaine.
Papain (Carica papaya) [5] = target: T1, Papain (Carica papaya); assay: Specificity constant is determined from the ratio of the inactivation rate constants (Kcat/Km)of the papain
Cathepsin B (Bos taurus) [6] = target: Cathepsin B (Bos taurus) (UniProt P07688); assay: The apparent second-order rate constant for inactivation of bovine cathepsin B enzyme. Apparent rate constant was determined from repeats of Kobs vs [I] using at least 5 values of [I].
In short: (§2)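 Bovine spleen cathepsin B was activated with 10 mM dithiothreitol, and its active concentration was set by E-64 titration. Assays ran in 25 mM sodium acetate, 1 mM EDTA, pH 5.3, with 20% CH3CN and 80 μM Cbz-Lys-ONp, monitored at 326 nm. Inactivation was analysed by Kitz–Wilson, with kobsd from semilog plots of activity versus time.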

Papain (Carica papaya) [7] = target: T1, Papain (Carica papaya); assay: Specificity constant is determined from the ratio of the inactivation rate constants (Kcat/Km)of the papain.
Cathepsin B (Bos taurus) [8] = target: Cathepsin B (Bos taurus) (UniProt P07688); assay: The apparent second-order rate constant for inactivation of bovine cathepsin B enzyme. Apparent rate constant was determined from repeats of Kobs vs [I] using at least 5 values of [I], where I=0.95 mM; in short: as §2
Papain (Carica papaya) [9] = target: T1, Papain (Carica papaya); assay: The apparent second-order rate constant for inactivation of papain enzyme. Apparent rate constant was determined from repeats of Kobs vs [I] using at least 5 values of [I] where I=0.95 mM; in short: as §1

Compound | k2/Ki (Papain (Carica papaya) [1]) | k cat/Km (Cathepsin B (Bos taurus) [3]) | k2/Ki (Cathepsin B (Bos taurus) [6]) | other results
CC(=O)N[C@@H](Cc1ccccc1)C(=O)N/N=C(/N)S | 0.03 M⁻¹ s⁻¹ |  |  | 
COC(=O)NNC(=O)[C@H](Cc1ccccc1)NC(C)=O | 19 M⁻¹ s⁻¹ |  |  | 
CC(=O)N[C@@H](Cc1ccccc1)C(=O)NN(C)C(=O)Oc1ccccc1 | 110 M⁻¹ s⁻¹ | 18 M⁻¹ s⁻¹ |  | k obs / 1 (Cathepsin B (Bos taurus) [2]): 18; k cat/Km (Papain (Carica papaya) [4]): 110 M⁻¹ s⁻¹
COC(=O)N(C)NC(=O)[C@H](Cc1ccccc1)NC(C)=O | 0.05 M⁻¹ s⁻¹ |  |  | 
CC(=O)N[C@@H](Cc1ccccc1)C(=O)NNC(=O)OCC(Cl)(Cl)Cl | 11800 M⁻¹ s⁻¹ | 730 M⁻¹ s⁻¹ | 730 M⁻¹ s⁻¹ | k cat/Km (Papain (Carica papaya) [4]): 11800 M⁻¹ s⁻¹
CC(=O)N[C@@H](Cc1ccccc1)C(=O)NNC(=O)OCCCl | 1150 M⁻¹ s⁻¹ |  | 54 M⁻¹ s⁻¹ | 
CC(=O)N[C@@H](Cc1ccccc1)C(=O)NN(Cc1ccccc1)C(=O)Oc1ccccc1 |  |  |  | kobs/[I] (Cathepsin B (Bos taurus) [8]): < 0.2 M⁻¹ s⁻¹; kobs/[I] (Papain (Carica papaya) [9]): 0.3 M⁻¹ s⁻¹
CC(=O)N[C@@H](Cc1ccccc1)C(=O)NNC(N)=O | 4 M⁻¹ s⁻¹ |  | 0 M⁻¹ s⁻¹ | 
CC(=O)N[C@@H](Cc1ccccc1)C(=O)NNC(=O)OCC(C)C | 55 M⁻¹ s⁻¹ |  |  | 
CC(=O)N[C@@H](Cc1ccccc1)C(=O)NNC(=O)OCCBr | 1250 M⁻¹ s⁻¹ |  | 90 M⁻¹ s⁻¹ | 
CC(=O)N[C@@H](Cc1ccccc1)C(=O)NN(C)C(=O)OCC(Cl)(Cl)Cl | 12 M⁻¹ s⁻¹ |  |  | kobs/[I] (Cathepsin B (Bos taurus) [8]): 0.34 M⁻¹ s⁻¹
CCOC(=O)N(C)NC(=O)[C@H](Cc1ccccc1)NC(C)=O | 0.05 M⁻¹ s⁻¹ |  |  | 

The next lines start with results.

k2/Ki (Papain (Carica papaya) [1]) | k cat/Km (Cathepsin B (Bos taurus) [3]) | k2/Ki (Cathepsin B (Bos taurus) [6]) | Compound | other results
> 70000 M⁻¹ s⁻¹ |  |  | CC(=O)N[C@@H](Cc1ccccc1)C(=O)NNC(=O)Oc1ccc([N+](=O)[O-])cc1 | 
 | 80000 M⁻¹ s⁻¹ |  | O=C(N[C@@H](Cc1ccccc1)C(=O)Oc1ccc([N+](=O)[O-])cc1)OCc1ccccc1 | k cat/Km (Papain (Carica papaya) [5]): 120000 M⁻¹ s⁻¹
67600 M⁻¹ s⁻¹ | 7730 M⁻¹ s⁻¹ | 7730 M⁻¹ s⁻¹ | CC(=O)N[C@@H](Cc1ccccc1)C(=O)NNC(=O)Oc1ccccc1 | k cat/Km (Papain (Carica papaya) [4]): 67600 M⁻¹ s⁻¹
 | 776000 M⁻¹ s⁻¹ |  | NCCCC[C@H](NC(=O)OCc1ccccc1)C(=O)Oc1ccc([N+](=O)[O-])cc1 | k cat/Km (Papain (Carica papaya) [7]): 853000 M⁻¹ s⁻¹
30500 M⁻¹ s⁻¹ |  | 310 M⁻¹ s⁻¹ | CC(=O)N[C@@H](Cc1ccccc1)C(=O)NNC(=O)OCc1ccccc1 | 
47 M⁻¹ s⁻¹ |  |  | CCOC(=O)NNC(=O)[C@H](Cc1ccccc1)NC(C)=O | 
1 M⁻¹ s⁻¹ |  | 0 M⁻¹ s⁻¹ | CC(=O)N[C@@H](Cc1ccccc1)C(=O)NNC(=O)Nc1ccc([N+](=O)[O-])cc1 | 
 | 450000 M⁻¹ s⁻¹ |  | C[C@H](NC(=O)OCc1ccccc1)C(=O)Oc1ccc([N+](=O)[O-])cc1 | k cat/Km (Papain (Carica papaya) [5]): 800000 M⁻¹ s⁻¹
